According to ChEMBL document CHEMBL2040756, “Discovery and optimization of 2,4-diaminoquinazoline derivatives as a new class of potent dengue virus inhibitors” (J Med Chem, 2012):
The source made the active and inactive calls. No cut-off for these calls is given here.

Columns and labels:
dengue virus type 2 [1] = assay: Antiviral activity against Dengue virus 2 infected in BHK-D2RepT replicon systems assessed as inhibition of viral replication after 24 hrs by luciferase reporter gene assay; format: functional, organism-based
How it was run: (§1)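 BHK-D2RepT replicon cells, kept in MEM with 10% FBS and 200 μg/mL G418, were preseeded 24 h without G418. Compounds were diluted from DMSO stock into MEM, with final DMSO <0.2% (v/v), and incubated 24 h. Medium was then replaced and firefly luciferase read. Inhibition was expressed as a percentage of the no-compound luciferase signal.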

[2] = Cytotoxicity against hamster BHK cells; format: cell-based, Mesocricetus auratus
[3] = Selectivity index, ratio of CC50 for hamster BHK cells to EC50 for Dengue virus 2; format: toxicity, cell-based; settings: read-out: Ratio CC50/EC50
dengue virus type 2 [4] = assay: Antiviral activity against Dengue virus 2 infected in BHK-D2RepT replicon systems assessed as inhibition of viral multiplication after 24 hrs by luciferase reporter gene assay; format: functional, organism-based; how it was run: as §1
dengue virus type 2 [5] = assay: Antiviral activity against Dengue virus 2 infected in BHK-D2RepT replicon systems assessed as inhibition of viral expression after 24 hrs by luciferase reporter gene assay; format: functional, organism-based; how it was run: as §1
dengue virus type 2 [6] = assay: Antiviral activity against Dengue virus 2 infected in BHK-D2RepT replicon systems assessed as […] after 24 hrs by luciferase reporter gene assay; format: functional, organism-based
How it was run: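 BHK-D2RepT DENV-2 replicon cells carrying a luciferase reporter are kept in MEM with 10% FBS and 200 μg/mL G418, then preseeded 24 h without G418. Compound from DMSO stock is diluted in MEM (final DMSO <0.2% v/v) and incubated 24 h. Medium is replaced and firefly luciferase read. Inhibition is expressed as percent of no-compound luciferase signal.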

dengue virus type 2 [7] = assay: Antiviral activity against Dengue virus 2 NGC infected in forest mosquito C6/36 cells assessed as inhibition of virus-induced cytopathic effect after 48 hrs by optical microscopy; format: functional, organism-based
How it was run: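 DENV-2 NGC strain was grown in C6/36 cells and titered. C6/36 cells were preseeded overnight and then infected at MOI 0.01, allowing several rounds of replication that produce syncytia.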

[8] = AUC (0 to infinity) in rat at 20 mg/kg, po administered as single dose; format: ADME, organism-based; parameters: time infinity, dose 20 mg/kg, route oral; settings: plasma
How it was run: (§2)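 Rats received one dose, either oral at 20 mg/kg or intravenous at 10 mg/kg. Plasma concentration of the compound was followed over time after dosing. AUC was taken as the area under the plasma concentration–time curve from time zero to infinity.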

[9] = Mean residence time in rat at 20 mg/kg, po administered as single dose; format: ADME, organism-based; parameters: dose 20 mg/kg, route oral; settings: in vivo
How it was run: (§3)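 Rats received a single dose of 20 mg/kg orally or 10 mg/kg intravenously. Plasma concentration–time profiles gave AUC0→∞, MRT, t1/2, Tmax, Cmax, clearance, terminal volume of distribution and oral bioavailability.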

[10] = Half life in rat at 20 mg/kg, po administered as single dose; format: ADME, organism-based; parameters: dose 20 mg/kg, route oral; settings: in vivo; how it was run: as §3
[11] = Tmax in rat at 20 mg/kg, po administered as single dose; format: ADME, organism-based; parameters: dose 20 mg/kg, route oral; settings: in vivo; how it was run: as §3
[12] = Cmax in rat at 20 mg/kg, po administered as single dose measured 2 hrs post dose; format: ADME, organism-based; parameters: dose 20 mg/kg, route oral; settings: in vivo; how it was run: as §3
[13] = Plasma clearance in rat at 10 mg/kg, iv administered as single dose; format: ADME, organism-based; parameters: dose 10 mg/kg, route intravenous; how it was run: as §3
[14] = Apparent volume of distribution in rat at 10 mg/kg, iv administered as single dose; format: ADME, organism-based; parameters: dose 10 mg/kg, route intravenous; settings: in vivo, read-out: Vz; how it was run: as §3
[15] = Oral bioavailability in rat at 20 mg/kg administered as single dose; format: ADME, organism-based; settings: in vivo; how it was run: as §3
[16] = AUC (0 to infinity) in rat at 10 mg/kg, iv administered as single dose; format: ADME, organism-based; parameters: time infinity, dose 10 mg/kg, route intravenous; settings: plasma; how it was run: as §2
[17] = Mean residence time in rat at 10 mg/kg, iv administered as single dose; format: ADME, organism-based; parameters: dose 10 mg/kg, route intravenous; settings: in vivo; how it was run: as §3
[18] = Half life in rat at 10 mg/kg, iv administered as single dose; format: ADME, organism-based; parameters: dose 10 mg/kg, route intravenous; settings: in vivo; how it was run: as §3
[19] = biological target: Voltage-gated inwardly rectifying potassium channel KCNH2 (Homo sapiens, UniProt Q12809); assay: Inhibition of human ERG expressed in HEK293 cells by patch clamp assay; format: cell-based
How it was run: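 hERG (IKr) potassium channel currents in HEK-293 cells were recorded by patch clamp.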

dengue virus type 2 [20] = assay: Antiviral activity against Dengue virus 2

Chain of Voltage-gated inwardly rectifying potassium channel KCNH2 (Q12809 whole entry): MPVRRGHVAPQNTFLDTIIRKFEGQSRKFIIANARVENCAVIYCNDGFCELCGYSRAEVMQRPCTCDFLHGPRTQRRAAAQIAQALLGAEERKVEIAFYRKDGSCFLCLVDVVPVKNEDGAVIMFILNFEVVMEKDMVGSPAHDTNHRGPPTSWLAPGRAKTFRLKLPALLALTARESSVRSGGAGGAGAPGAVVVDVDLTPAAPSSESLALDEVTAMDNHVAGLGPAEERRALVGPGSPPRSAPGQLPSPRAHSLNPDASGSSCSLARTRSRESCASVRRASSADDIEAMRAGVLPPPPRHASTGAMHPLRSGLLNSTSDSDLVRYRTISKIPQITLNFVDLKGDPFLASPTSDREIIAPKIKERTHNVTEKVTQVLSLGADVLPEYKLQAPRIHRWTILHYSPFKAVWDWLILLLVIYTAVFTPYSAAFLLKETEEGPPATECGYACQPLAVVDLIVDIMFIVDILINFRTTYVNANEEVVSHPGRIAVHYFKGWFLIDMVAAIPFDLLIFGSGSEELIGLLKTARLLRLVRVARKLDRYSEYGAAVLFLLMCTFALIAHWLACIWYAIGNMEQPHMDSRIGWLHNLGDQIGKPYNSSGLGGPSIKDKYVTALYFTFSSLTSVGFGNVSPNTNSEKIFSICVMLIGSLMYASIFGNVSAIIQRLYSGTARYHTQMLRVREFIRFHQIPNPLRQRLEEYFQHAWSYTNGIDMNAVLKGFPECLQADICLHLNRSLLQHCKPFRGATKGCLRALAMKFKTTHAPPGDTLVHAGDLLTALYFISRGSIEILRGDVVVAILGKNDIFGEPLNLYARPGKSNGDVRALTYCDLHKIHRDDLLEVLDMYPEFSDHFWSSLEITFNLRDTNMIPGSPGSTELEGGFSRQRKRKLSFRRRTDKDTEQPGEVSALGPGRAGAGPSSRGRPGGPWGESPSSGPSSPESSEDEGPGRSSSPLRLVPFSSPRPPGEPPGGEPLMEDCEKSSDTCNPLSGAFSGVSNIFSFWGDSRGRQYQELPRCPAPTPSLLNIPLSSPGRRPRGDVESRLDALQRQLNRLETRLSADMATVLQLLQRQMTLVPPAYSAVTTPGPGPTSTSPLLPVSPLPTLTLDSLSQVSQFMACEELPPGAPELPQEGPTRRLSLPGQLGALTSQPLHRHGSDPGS

| Compound | EC50 (dengue virus type 2 [1]) [nM] | CC50 [2] [nM] | selectivity ratio [3] | also measured |
| --- | --- | --- | --- | --- |
| COc1cccc2nc(N)nc(N)c12 | 150 | > 10000 | > 66.7 |  |
| CC(C)(C)Nc1cccc2nc(N)nc(N)c12 | 9.2 | 2500 | > 200 |  |
| CC(C)(C)COc1cccc2nc(N)nc(N)c12 | 80 | 650 | 8.1 |  |
| CC(C)(C)Sc1cccc2nc(N)nc(N)c12 | 900 | 5300 | 5.9 |  |
| Nc1nc(N)c2ccc(Oc3ccccc3)cc2n1 | > 10000 | > 10000 |  |  |
| CC(C)(C)Oc1cccc2nc(N)nc(N)c12 | 2.8 | > 10000 | > 1000 | Activity (dengue virus type 2 [4]): Active; Activity (dengue virus type 2 [5]): Active; EC50 (dengue virus type 2 [6]): < 50 nM; Activity (dengue virus type 2 [7]): Active; AUC(0-inf) [8]: 2220 ng·h/mL; MRT [9]: 7.2 h; half-life [10]: 5 h; Tmax [11]: 2 h; Cmax [12]: 249 ng/mL; clearance [13]: 6.56 mL/min/kg; Vd [14]: 11.7 L/kg; bioavailability [15]: 69%; AUC(0-inf) [16]: 1560 ng·h/mL; MRT [17]: 1.8 h; half-life [18]: 1.3 h; IC50 [19]: 20200 nM; Activity (dengue virus type 2 [20]): Active |
| COc1ccc2nc(N)nc(N)c2c1 | > 10000 | > 10000 |  |  |
| Nc1nc(N)c2cc(Oc3ccccc3)ccc2n1 | > 10000 | > 10000 |  |  |
| CCCCCCCCOc1cccc2nc(N)nc(N)c12 | 180 | 730 | 4.1 |  |
| CCOc1cccc2nc(N)nc(N)c12 | 37 | > 10000 | > 200 |  |
| CN(C)c1cccc2nc(N)nc(N)c12 | 3300 | > 10000 | > 3 |  |
| Nc1nc(N)c2c(OCC(F)(F)F)cccc2n1 | 7.9 | > 10000 | > 1000 |  |
| Nc1nc(N)c2cccc(Oc3ccccc3)c2n1 | 60 | 550 | 9.2 |  |
| Nc1nc(N)c2c(F)cccc2n1 | > 10000 | > 10000 |  |  |
| CCCCOc1cccc2nc(N)nc(N)c12 | 36 | > 10000 | > 200 |  |
| Nc1nc(N)c2c(Oc3ccccc3)cccc2n1 | 29 | > 10000 | > 300 |  |
| Nc1nc(N)c2c(OCc3ccccc3)cccc2n1 | 39 | > 10000 | > 200 |  |
| COc1cccc2c(N)nc(N)nc12 | 5400 | > 10000 | > 1.9 |  |
| Nc1nc(N)c2ccccc2n1 | > 10000 | > 10000 |  |  |
| Nc1nc(N)c2c(N3CCCC3)cccc2n1 | 150 | 1200 | 8 |  |
| COc1ccc2c(N)nc(N)nc2c1 | > 10000 | > 10000 |  |  |
| Nc1nc(N)c2c(OC3CCCC3)cccc2n1 | 7.4 | > 10000 | > 1000 |  |
| Nc1nc(N)c2c(OC3CCCCC3)cccc2n1 | 130 | > 10000 | > 76.9 |  |
| CC(C)(C)S(=O)(=O)c1cccc2nc(N)nc(N)c12 | > 10000 | > 10000 |  |  |
